From ChEMBL document CHEMBL3769384, “Discovery of Tetrahydropyrazolopyridine as Sphingosine 1-Phosphate Receptor 3 (S1P3)-Sparing S1P1 Agonists Active at Low Oral Doses” (J Med Chem, 2016) come the findings set out here.

The target in data set [1] is Sphingosine 1-phosphate receptor 5 (Homo sapiens, UniProt Q9H228). The data set can be described thus: Agonist activity at human S1P5 receptor expressed in CHO-K1 cells by aequorin calcium accumulation assay. It is filed as functional, cell-based. The gist of the method:
(§1)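 CHO-K1 aequorin lines revived in DMEM F12 with 10% charcoal-stripped FBS, recovered 30 min at 37°C, then loaded 18-24 h at room temperature in the dark with 5 µM coelenterazine at 2.5x10^6 cells/mL. Cells were added at 1x10^5/well to compound, and flash luminescence was recorded immediately.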

Data set [2] has as its system Hepatocyte. Nature of the data set: Intrinsic clearance in human hepatocytes at 0.5 uM after 2 hrs by LC-MS/MS analysis. The format is ADME, cell-based. In a few lines:
(§2)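 Compound at 0.5 µM incubated with pooled cryopreserved hepatocytes (0.7 million cells/mL) in Williams Medium E at 37°C under CO2/O2. Supernatants analysed by LC-MS/MS. CLi was derived from a first-order rate constant, scaled with 1.2x10^8 cells/g liver (human, rat, mouse) or 2.4x10^8 cells/g liver (dog).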

Data set [3] can be described thus: Activation of CYP1A (unknown origin). It is filed as ADME. The following applies: human.
A short description of data set [4]: Oral bioavailability in rat. The following applies: in vivo. It is filed as ADME, organism-based.
Data set [5] concerns the target T1, Sphingosine 1-phosphate receptor 4 (Homo sapiens, UniProt O95977).
T1 sequence (O95977 whole entry): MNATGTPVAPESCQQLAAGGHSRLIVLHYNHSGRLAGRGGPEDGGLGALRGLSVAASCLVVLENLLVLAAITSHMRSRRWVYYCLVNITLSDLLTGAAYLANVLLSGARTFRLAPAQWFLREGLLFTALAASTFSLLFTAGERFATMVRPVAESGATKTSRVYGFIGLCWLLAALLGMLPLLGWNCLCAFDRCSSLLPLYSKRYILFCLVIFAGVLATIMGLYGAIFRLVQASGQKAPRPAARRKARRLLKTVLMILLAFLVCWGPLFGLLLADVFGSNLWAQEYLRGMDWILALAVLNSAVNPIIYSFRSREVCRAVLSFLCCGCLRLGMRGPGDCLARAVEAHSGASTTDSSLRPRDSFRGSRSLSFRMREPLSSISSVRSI
Nature of the data set: Agonist activity at human S1P4 receptor expressed in CHO-K1 cells by aequorin calcium accumulation assay. The format is functional, cell-based. In a few lines:
as §1

Data set [6] deals with T2, Cytochrome P450 3A4 (Homo sapiens, UniProt P08684). The data set can be described thus: Inhibition of human CYP3A4 by VR metabolism assay. The format is ADME.
T2 sequence (P08684 whole entry): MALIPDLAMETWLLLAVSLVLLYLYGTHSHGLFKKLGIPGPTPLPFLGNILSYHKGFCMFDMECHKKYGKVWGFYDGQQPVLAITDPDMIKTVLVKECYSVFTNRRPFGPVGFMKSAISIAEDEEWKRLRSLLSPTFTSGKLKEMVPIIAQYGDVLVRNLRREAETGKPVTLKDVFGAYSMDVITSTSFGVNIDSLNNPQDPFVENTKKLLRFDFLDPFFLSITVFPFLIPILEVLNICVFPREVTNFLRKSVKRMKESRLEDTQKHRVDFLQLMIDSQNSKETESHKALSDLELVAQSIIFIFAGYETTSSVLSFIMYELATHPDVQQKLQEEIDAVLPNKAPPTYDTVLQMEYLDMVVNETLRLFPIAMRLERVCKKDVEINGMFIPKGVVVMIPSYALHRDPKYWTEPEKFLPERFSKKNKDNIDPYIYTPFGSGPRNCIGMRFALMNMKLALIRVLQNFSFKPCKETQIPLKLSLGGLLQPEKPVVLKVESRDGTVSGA
Data set [7] in a line: Lipophilicity, log D of the compound at pH 10.5 by chromatography. The format is physicochemical. The following applies: buffer.
Data set [8] can be described thus: Fraction unbound in human blood after 4 hrs by LC-MS/MS analysis. It is filed as ADME, tissue-based. The gist of the method: (§3)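 Fresh blood (CD rat, CD1 mouse, Beagle dog, single human donor) spiked at 1000 ng/mL and dialysed against PBS by rapid equilibrium dialysis for 4 h at 37°C. Matrix-matched LC-MS/MS; unbound fraction taken from the buffer/blood peak area ratio.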

Data set [9] deals with T2, Cytochrome P450 3A4. The data set can be described thus: Inhibition of human CYP3A4 by VG metabolism assay. The format is ADME.
Data set [10] can be described thus: Fraction unbound in beagle dog blood after 4 hrs by LC-MS/MS analysis. It is filed as ADME, tissue-based, Canis lupus familiaris. In a few lines:
as §3

For data set [11], the target named is T2, Cytochrome P450 3A4. Nature of the data set: Inhibition of human CYP3A4 coexpressed in Escherichia coli with human NADPH reductase using nifedipine as substrate at 0.1 to 100 uM by fluorescence assay. The format is ADME. To be noted: TDE = time-dependent effect.
Data set [12] has as its system Hepatocyte. Nature of the data set: Intrinsic clearance in CD1 mouse hepatocytes at 0.5 uM after 2 hrs by LC-MS/MS analysis. The format is ADME, cell-based. In a few lines:
as §2

A further data set concerns Salmonella typhimurium. Nature of the data set: Mutagenicity in Salmonella typhimurium by Ames test. The format is toxicity, organism-based. The following applies: salmonella enterica subsp. enterica serovar typhimurium.
The subject of data set [13] is Hepatocyte. The data set can be described thus: Intrinsic clearance in Sprague-Dawley rat hepatocytes at 0.5 uM after 2 hrs by LC-MS/MS analysis. The format is ADME, cell-based. In a few lines:
as §2

A further data set has as its target T3, Cytochrome P450 1A2 (Homo sapiens, UniProt P05177).
T3 sequence (P05177 whole entry): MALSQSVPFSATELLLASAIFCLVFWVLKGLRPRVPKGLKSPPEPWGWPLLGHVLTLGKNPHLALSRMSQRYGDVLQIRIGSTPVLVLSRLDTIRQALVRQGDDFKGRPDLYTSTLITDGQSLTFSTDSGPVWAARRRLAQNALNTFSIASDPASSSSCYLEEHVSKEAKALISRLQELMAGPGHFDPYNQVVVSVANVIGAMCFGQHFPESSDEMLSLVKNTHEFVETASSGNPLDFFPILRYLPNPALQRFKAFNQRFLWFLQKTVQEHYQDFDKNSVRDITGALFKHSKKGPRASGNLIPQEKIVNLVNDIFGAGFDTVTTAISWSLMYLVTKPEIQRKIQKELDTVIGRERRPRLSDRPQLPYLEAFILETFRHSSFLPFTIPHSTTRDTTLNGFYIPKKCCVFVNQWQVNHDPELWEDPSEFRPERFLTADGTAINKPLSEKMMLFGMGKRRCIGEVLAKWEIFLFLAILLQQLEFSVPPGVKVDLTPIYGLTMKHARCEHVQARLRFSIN
Nature of the data set: Inhibition of CYP1A2 (unknown origin) coexpressed in Escherichia coli with human NADPH reductase using ethoxyresorufin as substrate after 10 mins by fluorescence assay. The format is ADME. The gist of the method:
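Recombinant CYP co-expressed in E. coli with human NADPH reductase, incubated with an isoform-specific pro-fluorescent substrate and compound (nine concentrations, 0.1-100 µM) plus a 0.2 mM NADPH regenerating system for 10 min at 37°C. Fluorescent metabolite formation was monitored.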

Data set [14] deals with Sphingosine 1-phosphate receptor 1 (Homo sapiens, UniProt P21453). Nature of the data set: Agonist activity at human S1P1 receptor expressed in RH7777 cells by [35S]GTP-gammaS accumulation assay. It is filed as cell-based. In a few lines:
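RH7777 S1P1 membranes (1.5 µg/well) precoupled 30 min on ice to WGA SPA beads in 20 mM HEPES, 10 mM MgCl2, 100 mM NaCl, pH 7.4, with 10 µM GDP and 90 µg/mL saponin (final). 0.5 nM [35S]GTPγS final added to compound; plates read immediately by scintillation proximity.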

Data set [15] addresses T2, Cytochrome P450 3A4. Nature of the data set: Inhibition of human CYP3A4 coexpressed in Escherichia coli with human NADPH reductase using midazolam as substrate at 0.1 to 100 uM by fluorescence assay. It is filed as ADME. To be noted: TDE = time-dependent effect.
Another data set concerns Rattus norvegicus. The data set can be described thus: Lymphopenia activity in oral dosed Lewis rat.
A short description of data set [16]: Fraction unbound in CD1 mouse blood after 4 hrs by LC-MS/MS analysis. It is filed as ADME, tissue-based. The gist of the method: as §3
The target of data set [17] is Sphingosine 1-phosphate receptor 3 (Homo sapiens, UniProt Q99500). Nature of the data set: Agonist activity at human S1P3 receptor expressed in RBL cells by [35S]GTP-gammaS accumulation assay. It is filed as cell-based. The gist of the method: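 Sucrose-gradient-purified RBL S1P3 membranes (0.44 µg/well) precoupled 30 min on ice to WGA SPA beads with 2 µg/well saponin in HEPES/MgCl2/NaCl buffer pH 7.4. 5 µM GDP final and 0.3 nM [35S]GTPγS final added, then dispensed onto compound in DMSO. Read by scintillation proximity after 3 h at room temperature.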
Sphingosine 1-phosphate receptor 3, sequence (Q99500 whole entry): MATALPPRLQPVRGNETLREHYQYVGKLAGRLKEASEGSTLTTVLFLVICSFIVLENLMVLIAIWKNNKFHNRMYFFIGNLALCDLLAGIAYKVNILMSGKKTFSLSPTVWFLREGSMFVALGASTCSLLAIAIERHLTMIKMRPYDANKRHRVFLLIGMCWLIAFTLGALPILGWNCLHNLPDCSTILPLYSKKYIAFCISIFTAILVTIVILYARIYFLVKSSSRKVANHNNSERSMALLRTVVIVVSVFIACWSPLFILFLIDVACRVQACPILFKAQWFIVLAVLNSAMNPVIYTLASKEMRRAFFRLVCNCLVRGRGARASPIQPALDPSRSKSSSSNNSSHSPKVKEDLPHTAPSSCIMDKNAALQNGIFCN
Background: Binding of GTPγS marks nucleotide exchange on a G protein.

In data set [18] the target is T2, Cytochrome P450 3A4. Nature of the data set: Inhibition of human CYP3A4 coexpressed in Escherichia coli with human NADPH reductase using atorvastatin as substrate at 0.1 to 100 uM by fluorescence assay. It is filed as ADME. The following applies: TDE = time-dependent effect.
Data set [19] can be described thus: Intrinsic clearance in beagle dog hepatocytes at 0.5 uM after 2 hrs by LC-MS/MS analysis. It is filed as ADME, cell-based, Canis lupus familiaris, Hepatocyte. The gist of the method:
as §2

Sphingosine 1-phosphate receptor 5, sequence (Q9H228 whole entry): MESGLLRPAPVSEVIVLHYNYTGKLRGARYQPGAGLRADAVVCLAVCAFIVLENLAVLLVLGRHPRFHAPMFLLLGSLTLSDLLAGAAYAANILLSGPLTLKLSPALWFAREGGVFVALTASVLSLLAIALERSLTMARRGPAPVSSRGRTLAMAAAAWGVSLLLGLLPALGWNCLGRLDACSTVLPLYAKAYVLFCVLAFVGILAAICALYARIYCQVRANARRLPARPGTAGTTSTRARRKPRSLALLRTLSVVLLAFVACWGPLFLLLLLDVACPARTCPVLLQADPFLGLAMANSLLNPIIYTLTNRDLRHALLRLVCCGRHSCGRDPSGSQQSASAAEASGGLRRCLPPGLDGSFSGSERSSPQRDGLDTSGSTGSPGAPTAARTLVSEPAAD
Sphingosine 1-phosphate receptor 1, sequence (P21453 whole entry): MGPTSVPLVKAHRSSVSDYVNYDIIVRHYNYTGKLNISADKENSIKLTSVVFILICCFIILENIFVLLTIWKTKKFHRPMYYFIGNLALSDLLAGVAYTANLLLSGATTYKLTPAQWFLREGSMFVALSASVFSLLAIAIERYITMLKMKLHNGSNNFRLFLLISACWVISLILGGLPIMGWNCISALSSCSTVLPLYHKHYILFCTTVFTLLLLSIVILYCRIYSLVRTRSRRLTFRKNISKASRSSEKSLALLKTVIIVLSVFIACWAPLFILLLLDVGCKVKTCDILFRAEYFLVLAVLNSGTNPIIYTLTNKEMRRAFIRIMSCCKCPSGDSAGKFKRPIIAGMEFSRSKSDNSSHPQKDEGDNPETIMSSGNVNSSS

Turning to `Cc1c2c(nn1-c1nnc(-c3ccc(OC(C)C)c(Cl)c3)s1)CCN(CCC(=O)O)C2`, the EC50 (as a rule, the midpoint of the concentration-response curve) is 16.6 nM in data set [1], above 39800 nM in data set [5], 6.31 nM in data set [14] and above 31600 nM in data set [17]. Besides, the CLH with Hepatocyte [2] is 1.8 mL/min/g; in the data set on Hepatocyte [12], below 0.85 mL/min/g; in the data set with Hepatocyte [13], 3.2 mL/min/g; in data set [19] it was 6 mL/min/g. Also, the results for the Activity result (in data set [3]; with Salmonella typhimurium) were “Not Active” and “Non-toxic”, respectively. The bioavailability (commonly dose-corrected exposure relative to a reference, in per cent) in data set [4] worked out at 52%. Moreover, the IC50 (commonly the midpoint of a concentration-inhibition curve) on Cytochrome P450 3A4 [6] is above 50000 nM; at Cytochrome P450 3A4 [9], above 50000 nM; against Cytochrome P450 1A2, above 50000 nM; with Rattus norvegicus it was 6 nM. The chromatographic logD (as a rule, a lipophilicity value derived from retention on a column) in data set [7] turned out to be 1.53. Further, the fraction unbound (commonly the share of the substance not bound to proteins or other matrix) at 4 h in data set [8] turned out to be 0.008; in data set [10], 0.011; in data set [16], 0.011. The “inhibition (INH)” value at Cytochrome P450 3A4 [11], on Cytochrome P450 3A4 [15] and on Cytochrome P450 3A4 [18] was “tde” each time.
